Series [1] addresses T1, Cytochrome P450 11B1, mitochondrial (Homo sapiens, UniProt P15538).
T1 sequence (P15538 whole entry): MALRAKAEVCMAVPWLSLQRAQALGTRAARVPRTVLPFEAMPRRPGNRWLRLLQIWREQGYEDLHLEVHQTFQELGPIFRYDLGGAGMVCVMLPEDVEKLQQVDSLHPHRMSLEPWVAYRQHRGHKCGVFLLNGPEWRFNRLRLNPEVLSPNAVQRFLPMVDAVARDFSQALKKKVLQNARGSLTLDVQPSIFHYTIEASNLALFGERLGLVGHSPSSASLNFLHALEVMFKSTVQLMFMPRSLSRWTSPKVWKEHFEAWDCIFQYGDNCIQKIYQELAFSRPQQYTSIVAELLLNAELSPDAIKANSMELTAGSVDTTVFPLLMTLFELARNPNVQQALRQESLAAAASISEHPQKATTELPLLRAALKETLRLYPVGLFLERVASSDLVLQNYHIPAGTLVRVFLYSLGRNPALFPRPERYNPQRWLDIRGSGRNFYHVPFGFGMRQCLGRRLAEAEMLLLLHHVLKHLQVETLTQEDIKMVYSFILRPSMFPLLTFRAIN
Description: Inhibition of human CYP11B1 expressed in V79 cells assessed as cortisol level after 3 hrs by HTRF assay in presence of 250 nM 11-deoxycortisol. The class given is cell-based.

Series [2] is described as follows: Lipophilicity, log D of the compound by HPLC. The class given is physicochemical. The procedure, abridged: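 Lipophilicity determined experimentally by HPLC.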
Series [3] relates to Rattus norvegicus. As to the kind of experiment: Dose normalized AUC in Sprague-Dawley rat at 2 mg/kg, po administered through gavage. Conditions: in vivo. In kind it is ADME, organism-based.
Series [4] can be described thus: Plasma clearance in Sprague-Dawley rat at 2 mg/kg, po administered through gavage by LC/MS/MS method. In kind it is ADME, organism-based.
In series [5] the test system is Plasma. As to the kind of experiment: Plasma protein binding in rhesus monkey. The class given is ADME, cell-free, Macaca mulatta.
The nature of series [6]: Intrinsic clearance in rhesus monkey liver microsomes by LC/MS method. The class given is ADME, Macaca mulatta. In general terms: Liver microsomes are a subcellular fraction often used to study metabolism.
Series [7] in a line: Plasma clearance in rhesus monkey at 2 mg/kg administered through gavage by LC-MS/MS method. In kind it is ADME, organism-based, Macaca mulatta. The following applies: po.
Series [8] is described as follows: Half life in rhesus monkey at 2 mg/kg administered through gavage. The following applies: in vivo, po. The class given is ADME, organism-based, Macaca mulatta.
Series [9] in a line: Inhibition of rhesus monkey CYP11B2 expressed in V79 cells assessed as aldosterone level after 3 hrs by HTRF assay in presence of 125 nM 11-deoxycorticosterone. In kind it is cell-based. The following applies: Macaca mulatta, V79, 3 h. For orientation: TR-FRET usually uses a lanthanide donor and a delayed reading to cut background.
The test system of series [10] is Rhesus monkey. Description: Decrease in aldosterone level in rhesus monkey plasma at 0.1 mg/kg, iv by LC/MS method. Conditions: Macaca mulatta. The class given is functional. Summed up:
(§1)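 Plasma aldosterone and 11-deoxycortisol quantified by LC–MS at time points up to 180 min postdose; AUCs over that period calculated and compared with baseline.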

The test system of series [11] is Rhesus monkey. Description: Decrease in aldosterone level in rhesus monkey plasma at 0.3 mg/kg, iv by LC/MS method. The class given is functional. The following applies: Macaca mulatta. The procedure, abridged: as §1
Series [12] concerns Plasma. Description: Free plasma concentration in rhesus monkey at 0.1 mg/kg, iv measured 90 mins post dose by LC/MS method. In kind it is ADME, organism-based, Macaca mulatta. Conditions: in vivo, 1.5 h. The procedure, abridged: (§2)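 Anesthetized rhesus monkeys dosed i.v.; plasma drug concentration measured 90 min postdose. Free (unbound) concentration calculated from total plasma level using the free fraction determined in rhesus plasma.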

For series [13], the system named is Plasma. Description: Free plasma concentration in rhesus monkey at 0.3 mg/kg, iv measured 90 mins post dose by LC/MS method. In kind it is ADME, organism-based, Macaca mulatta. Conditions: in vivo, 1.5 h. Summed up: as §2
The subject of series [14] is Rhesus monkey. As to the kind of experiment: Effect on 11-deoxycortisol level in rhesus monkey plasma upto 1 mg/kg, iv by LC/MS method. Conditions: Macaca mulatta. The class given is functional, organism-based. Summed up: as §1

Each structure is given as a SMILES string. Active and inactive are the calls of the source. The rule behind the calls is not given here. Bounds are passed on as bounds.

The term IC50 denotes the concentration that inhibits the measured activity by half. Usually logD stands for the decadic logarithm of the distribution of all forms, ionised or not, between an organic phase and buffer at a given pH. For orientation: CL/F means clearance divided by bioavailability, as obtained after extravascular dosing. A word on the CLint scaled: it is a measure of how fast metabolising enzymes remove a compound, apart from limits set by blood flow. Broadly, the half-life is the time in which the quantity being followed falls by half. Usually inhibition in vivo stands for the relative decrease from the control value, in per cent. With `Cc1nnc2n1-c1ccc(-c3cncc([C@](C)(O)C(F)(F)F)c3)cc1CC2`, the values for the IC50 in series [1] and in series [9] were 4.4 µM and 0.012 µM, respectively. Also, the logD in [2] amounted to 1.2. The AUC/dose in series [3] worked out at 1.88 µM·kg·h/mg. In addition, the CL/F in [4] came to 21 mL/min/kg; in [7] it was 3 mL/min/kg. Also, the PPB in [5] turned out to be 31%. The same compound displayed a CLint scaled in series [6] of less than 20 mL/min/kg. In addition, the half-life in series [8] is 7.8 h. Besides, 0.1 mg/kg produced 48% inhibition in vivo in series [10]. Also, testing at 0.3 mg/kg in series [11] gave an inhibition in vivo of 71%. Moreover, the “Cp(f)” value came to 19 nM in series [12] and 73 nM in series [13]. Besides, the result in series [14] was inactive.
